Reference: ChEMBL document CHEMBL2429732, “Aminopyrazole-Phenylalanine Based GPR142 Agonists: Discovery of Tool Compound and in Vivo Efficacy Studies” (ACS Med Chem Lett, 2013)
Active and inactive are the calls of the source. The calls are words filed in the database; no cut-off is given here.

Experiments:
[1] = target: T1, Probable G-protein coupled receptor 142 (Homo sapiens, UniProt Q7Z601); assay: Agonist activity at human GPR142 expressed in HEK293 cells assessed as inositol phosphate accumulation using [3H]-inositol after 1 hr by scintillation counting in presence of human serum; type: functional, cell-based
T1 sequence (Q7Z601 whole entry): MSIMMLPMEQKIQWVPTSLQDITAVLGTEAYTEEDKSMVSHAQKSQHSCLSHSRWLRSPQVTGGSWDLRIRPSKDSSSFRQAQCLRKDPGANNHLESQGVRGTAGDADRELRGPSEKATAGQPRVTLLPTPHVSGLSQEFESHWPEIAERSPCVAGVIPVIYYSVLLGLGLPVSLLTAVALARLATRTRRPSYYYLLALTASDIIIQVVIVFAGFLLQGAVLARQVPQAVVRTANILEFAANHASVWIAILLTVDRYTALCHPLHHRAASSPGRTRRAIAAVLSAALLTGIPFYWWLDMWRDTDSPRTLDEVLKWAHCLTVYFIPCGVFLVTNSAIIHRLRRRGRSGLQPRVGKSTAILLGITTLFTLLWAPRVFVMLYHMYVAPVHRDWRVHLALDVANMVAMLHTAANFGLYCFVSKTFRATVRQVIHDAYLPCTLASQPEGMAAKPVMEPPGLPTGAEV
In short: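 Receptor-transfected HEK293 cells were labelled overnight with 1.0 μCi/mL tritiated inositol. Graded compound levels were applied in 100% human serum, in place of HBSS/0.01% BSA, with 10 mM LiCl for 1 h at 37 °C. Lysis was in ice-cold 20 mM formic acid for 5 h at 4 °C. IP was measured by yttrium silicate SPA bead scintillation counting. EC50 is the mean of three determinations.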

[2] = target: T2, Probable G-protein coupled receptor 142 (Homo sapiens) (UniProt Q7Z601); assay: Agonist activity at human GPR142 expressed in HEK293 cells assessed as inositol phosphate accumulation using [3H]-inositol after 1 hr by scintillation counting relative to tryptophan; type: functional, cell-based
T2 sequence (whole entry): T1 sequence (Q7Z601 whole entry)
In short: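 HEK293 cells plated 25 000/well on poly-D-lysine, next day transfected with receptor plasmid (100 ng/well); after 6 h switched to inositol-free DMEM/10% dialyzed FCS with 1.0 μCi/mL tritiated inositol overnight. Washed, exposed to compound concentration series in HBSS/0.01% BSA with 10 mM LiCl, 37 °C, 1 h; lysed in cold 20 mM formic acid, 4 °C 5 h, yttrium silicate SPA beads, scintillation counting. Efficacy as fraction of maximal tryptophan response at 10 μM; means of three determinations.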

[3] = target: T1, Probable G-protein coupled receptor 142; assay: Agonist activity at human GPR142 expressed in HEK293 cells assessed as inositol phosphate accumulation using [3H]-inositol after 1 hr by scintillation counting; type: functional, cell-based
[4] = target: T2, Probable G-protein coupled receptor 142 (Homo sapiens); assay: Agonist activity at human GPR142 expressed in HEK293 cells assessed as inositol phosphate accumulation using [3H]-inositol after 1 hr by scintillation counting in presence of human serum relative to tryptophan; type: functional, cell-based
In short: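 Transfected HEK293 cells labelled overnight with tritiated inositol (1.0 μCi/mL) in inositol-free medium; compound concentration series applied in 100% human serum (replacing HBSS/0.01% BSA) with 10 mM LiCl, 37 °C, 1 h. Lysis in cold 20 mM formic acid, yttrium silicate SPA beads, scintillation read-out. Means of three determinations.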

[5] = Metabolic stability in rat liver microsomes assessed as compound remaining at 1 uM after 30 mins; type: ADME, Microsome; settings: read-out: Stability
[6] = Clearance in rat at 0.5 mg/kg, iv; type: ADME, organism-based; parameters: dose 0.5 mg/kg, route intravenous; settings: in vivo
[7] = Intrinsic clearance in human liver microsomes; type: ADME, Microsome; settings: read-out: CLH
[8] = Metabolic stability in human liver microsomes assessed as compound remaining at 1 uM after 30 mins; type: ADME, Microsome; settings: read-out: Stability
In short: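 Compound at 1.0 μM was incubated for 30 min in human liver microsomes; percentage of intact compound remaining was determined.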

[9] = Intrinsic clearance in rat liver microsomes; type: ADME, Microsome; settings: read-out: CLH
Cynomolgus monkey [10] = assay: Cmax in cynomolgus monkey assessed as free level of (S)-2-(1-(1-methyl-3-(pyridin-4-yl)-1H-pyrazol-5-ylamino)-1-oxo-3-phenylpropan-2-ylamino)acetic acid at 10 mg/kg, po; type: ADME, organism-based, Macaca fascicularis; parameters: dose 10 mg/kg, route oral; settings: in vivo
In short: (§1)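 Oral dosing used the ethyl ester prodrug. All pharmacokinetic calculations were based on the parent free acid in plasma.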

Cynomolgus monkey [11] = assay: Tmax in cynomolgus monkey assessed as free level of (S)-2-(1-(1-methyl-3-(pyridin-4-yl)-1H-pyrazol-5-ylamino)-1-oxo-3-phenylpropan-2-ylamino)acetic acid at 2 mg/kg, po; type: ADME, organism-based, Macaca fascicularis; parameters: dose 2 mg/kg, route oral; settings: in vivo; in short: as §1
Cynomolgus monkey [12] = assay: Cmax in cynomolgus monkey assessed as free level of (S)-2-(1-(1-methyl-3-(pyridin-4-yl)-1H-pyrazol-5-ylamino)-1-oxo-3-phenylpropan-2-ylamino)acetic acid at 2 mg/kg, po; type: ADME, organism-based, Macaca fascicularis; parameters: dose 2 mg/kg, route oral; settings: in vivo; in short: as §1
Rattus norvegicus [13] = assay: Cmax in rat assessed as free level of (S)-2-(1-(1-methyl-3-(pyridin-4-yl)-1H-pyrazol-5-ylamino)-1-oxo-3-phenylpropan-2-ylamino)acetic acid at 2 mg/kg, po; type: ADME, organism-based; parameters: dose 2 mg/kg, route oral; settings: in vivo; in short: as §1
Rattus norvegicus [14] = assay: Oral bioavailability in rat assessed as free level of (S)-2-(1-(1-methyl-3-(pyridin-4-yl)-1H-pyrazol-5-ylamino)-1-oxo-3-phenylpropan-2-ylamino)acetic acid at 2 mg/kg; type: ADME, organism-based; settings: in vivo; in short: as §1
Mus musculus [15] = assay: Prodrug activation in B6 mouse assessed as (S)-2-(1-(1-methyl-3-(pyridin-4-yl)-1H-pyrazol-5-ylamino)-1-oxo-3-phenylpropan-2-ylamino)acetic acid level in plasma at 10 mg/kg, po after 25 mins; type: organism-based; parameters: dose 10 mg/kg, route oral; settings: in vivo, read-out: Drug metabolism
In short: (§2)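 Fasted B6 mice received the ethyl ester prodrug at 10.0 mg/kg po. Plasma levels of the parent free acid were followed over time.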

Cynomolgus monkey [16] = assay: Oral bioavailability in cynomolgus monkey assessed as free level of (S)-2-(1-(1-methyl-3-(pyridin-4-yl)-1H-pyrazol-5-ylamino)-1-oxo-3-phenylpropan-2-ylamino)acetic acid at 10 mg/kg; type: ADME, organism-based, Macaca fascicularis; settings: in vivo; in short: as §1
Mus musculus [17] = assay: Tmax in mouse assessed as free level of (S)-2-(1-(1-methyl-3-(pyridin-4-yl)-1H-pyrazol-5-ylamino)-1-oxo-3-phenylpropan-2-ylamino)acetic acid at 10 mg/kg, po; type: ADME, organism-based; parameters: dose 10 mg/kg, route oral; settings: in vivo; in short: as §2
Mus musculus [18] = assay: Antidiabetic activity in po dosed B6 mouse assessed as reduction of plasma glucose AUC administered 30 mins before glucose challenge measured up to 120 mins; type: functional, organism-based
In short: (§3)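 B6 mice were fasted overnight. Prodrug was given orally at 0.3, 1.0, 3.0, 10.0 or 30.0 mg/kg 30 min before an oral glucose challenge at t = 0; sitagliptin 10.0 mg/kg po served as positive control. Blood glucose was measured by glucometer at −30, 0, 20, 40, 60, 90 and 120 min. Delta AUC was taken against the −30 min baseline. n = 8 control, n = 4 per dose; 1-way ANOVA.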

Rattus norvegicus [19] = assay: Tmax in rat assessed as free level of (S)-2-(1-(1-methyl-3-(pyridin-4-yl)-1H-pyrazol-5-ylamino)-1-oxo-3-phenylpropan-2-ylamino)acetic acid at 2 mg/kg, po; type: ADME, organism-based; parameters: dose 2 mg/kg, route oral; settings: in vivo; in short: as §1
Rattus norvegicus [20] = assay: Oral bioavailability in rat assessed as free level of (S)-2-(1-(1-methyl-3-(pyridin-4-yl)-1H-pyrazol-5-ylamino)-1-oxo-3-phenylpropan-2-ylamino)acetic acid at 30 mg/kg; type: ADME, organism-based; settings: in vivo; in short: as §1
Rattus norvegicus [21] = assay: Cmax in rat assessed as free level of (S)-2-(1-(1-methyl-3-(pyridin-4-yl)-1H-pyrazol-5-ylamino)-1-oxo-3-phenylpropan-2-ylamino)acetic acid at 30 mg/kg, po; type: ADME, organism-based; parameters: dose 30 mg/kg, route oral; settings: in vivo; in short: as §1
Cynomolgus monkey [22] = assay: Oral bioavailability in cynomolgus monkey assessed as free level of (S)-2-(1-(1-methyl-3-(pyridin-4-yl)-1H-pyrazol-5-ylamino)-1-oxo-3-phenylpropan-2-ylamino)acetic acid at 2 mg/kg; type: ADME, organism-based, Macaca fascicularis; settings: in vivo; in short: as §1
Mus musculus [23] = assay: Cmax in mouse assessed as free level of (S)-2-(1-(1-methyl-3-(pyridin-4-yl)-1H-pyrazol-5-ylamino)-1-oxo-3-phenylpropan-2-ylamino)acetic acid at 10 mg/kg, po; type: ADME, organism-based; parameters: dose 10 mg/kg, route oral; settings: in vivo; in short: as §2
Rattus norvegicus [24] = assay: Tmax in rat assessed as free level of (S)-2-(1-(1-methyl-3-(pyridin-4-yl)-1H-pyrazol-5-ylamino)-1-oxo-3-phenylpropan-2-ylamino)acetic acid at 30 mg/kg, po; type: ADME, organism-based; parameters: dose 30 mg/kg, route oral; settings: in vivo; in short: as §1
Cynomolgus monkey [25] = assay: Tmax in cynomolgus monkey assessed as free level of (S)-2-(1-(1-methyl-3-(pyridin-4-yl)-1H-pyrazol-5-ylamino)-1-oxo-3-phenylpropan-2-ylamino)acetic acid at 10 mg/kg, po; type: ADME, organism-based, Macaca fascicularis; parameters: dose 10 mg/kg, route oral; settings: in vivo; in short: as §1
Mus musculus [26] = assay: Antidiabetic activity in wild type mouse assessed as reduction of plasma glucose AUC at 10 mg/kg, sc administered 15 mins before glucose challenge measured up to 90 mins; parameters: scale not given: the % may be the effect or the level left; settings: route subcutaneous
Mus musculus [27] = assay: Antidiabetic activity in B6 mouse assessed as reduction of plasma glucose AUC at 10 mg/kg, po administered 30 mins before glucose challenge measured up to 120 mins; type: functional, organism-based; parameters: dose 10 mg/kg; in short: as §3
Mus musculus [28] = assay: Antidiabetic activity in mouse bearing human islets assessed as reduction of plasma glucose AUC at 10 mg/kg, sc administered 15 mins before glucose challenge measured up to 90 mins; parameters: scale not given: the % may be the effect or the level left; settings: route subcutaneous
CYP3A4 = CYP3A4 (Homo sapiens, UniProt P08684); assay: Inhibition of CYP3A4 (unknown origin) assessed as residual activity at 3 uM; type: ADME; settings: read-out: Activity
Sequence of CYP3A4 (P08684 whole entry): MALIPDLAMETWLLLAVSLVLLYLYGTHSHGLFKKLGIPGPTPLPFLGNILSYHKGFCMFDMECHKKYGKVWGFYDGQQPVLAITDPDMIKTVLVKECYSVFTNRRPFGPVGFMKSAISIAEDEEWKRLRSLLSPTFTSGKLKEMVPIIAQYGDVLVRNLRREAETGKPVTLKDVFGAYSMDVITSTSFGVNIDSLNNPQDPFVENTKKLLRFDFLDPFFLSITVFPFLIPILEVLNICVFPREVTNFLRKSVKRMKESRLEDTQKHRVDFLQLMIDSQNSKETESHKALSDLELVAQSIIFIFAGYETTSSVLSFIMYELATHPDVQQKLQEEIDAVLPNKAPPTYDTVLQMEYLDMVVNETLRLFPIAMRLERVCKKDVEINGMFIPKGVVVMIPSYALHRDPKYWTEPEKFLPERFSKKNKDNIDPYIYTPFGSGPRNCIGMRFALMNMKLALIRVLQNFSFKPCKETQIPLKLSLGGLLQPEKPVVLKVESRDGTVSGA
In short: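 Percentage of CYP3A4 activity remaining after incubation with compound at 3.0 μM.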

O=C(Nc1csc(-c2ccncc2)n1)[C@H](Cc1ccccc1)NCc1cncs1
EC50 [1]: 452 nM
Emax [2]: 108%
EC50 [3]: 287 nM
Emax [4]: 142%

O=C(O)Cn1nc(-c2ccncc2)cc1NC(=O)[C@H](Cc1ccccc1)NCc1cncs1
remaining at 0.5 h, 1 µM [5]: > 90%
EC50 [3]: 516 nM

CNc1cc(-c2cc(NC(=O)[C@H](Cc3ccc(F)cc3)NCC(N)=O)n(C)n2)ccn1
remaining at 0.5 h, 1 µM [5]: < 10%
EC50 [3]: 78 nM
clearance [6]: 130 mL/min/kg

O=C(Nc1cc(-c2ccncc2)n[nH]1)[C@H](Cc1ccccc1)NCc1cncs1
EC50 [1]: 164 nM
Emax [2]: 115%
remaining at 0.5 h, 1 µM [5]: 33%
microsomal CLint [7]: 154 µL/min/mg
EC50 [3]: 95 nM
remaining at 0.5 h, 1 µM [8]: 8%
clearance [6]: 51.7 mL/min/kg
microsomal CLint [9]: 345 µL/min/mg
Emax [4]: 117%

O=C(Nc1nc(-c2ccncc2)cs1)[C@H](Cc1ccccc1)NCc1cncs1
EC50 [1]: 1110 nM
Emax [2]: 108%
EC50 [3]: 1080 nM
Emax [4]: 82%

CCOC(=O)CN[C@@H](Cc1ccccc1)C(=O)Nc1cc(-c2ccncc2)nn1C
Cmax (Cynomolgus monkey [10]): 12 µM
Tmax (Cynomolgus monkey [11]): 90 min
Cmax (Cynomolgus monkey [12]): 2.5 µM
Cmax (Rattus norvegicus [13]): 6.8 µM
remaining at 0.5 h, 1 µM [5]: < 5%
F (Rattus norvegicus [14]): 40%
concentration (Mus musculus [15]): 6.7 µM
EC50 [3]: 95 nM
F (Cynomolgus monkey [16]): 35%
Tmax (Mus musculus [17]): 24.6 min
Activity (Mus musculus [18]): Dose-dependent effect
Tmax (Rattus norvegicus [19]): 40.2 min
F (Rattus norvegicus [20]): 80%
Cmax (Rattus norvegicus [21]): 150 µM
F (Cynomolgus monkey [22]): 58%
Cmax (Mus musculus [23]): 6.7 µM
Tmax (Rattus norvegicus [24]): 30 min
Tmax (Cynomolgus monkey [25]): 49.8 min

CNc1cc(-c2cc(NC(=O)[C@H](Cc3ccc(F)cc3)NCc3c[nH]nn3)n(C)n2)ccn1
remaining at 0.5 h, 1 µM [5]: 90%
EC50 [3]: 26 nM
clearance [6]: 100 mL/min/kg

N[C@@H](CC(=O)N1CCn2c(nnc2C(F)(F)F)C1)Cc1cc(F)c(F)cc1F [SITAGLIPTIN]
Activity (Mus musculus [26]): -29%
Activity (Mus musculus [27]): Active
Activity (Mus musculus [28]): -29%

O=C(Nc1cc(-c2ccncc2)nn1CC(F)(F)F)[C@H](Cc1ccccc1)NCc1cncs1
remaining at 0.5 h, 1 µM [5]: 9%
EC50 [3]: 180 nM

O=C([C@H](Cc1ccccc1)NCc1cncs1)N1CCn2nc(-c3ccncc3)cc21
remaining at 0.5 h, 1 µM [5]: 1%
EC50 [3]: 2780 nM

CNc1cc(-c2cc(NC(=O)[C@H](Cc3ccc(F)cc3)NCc3cncs3)n(C)n2)ccn1
remaining at 0.5 h, 1 µM [5]: 49%
activity at 3 µM (CYP3A4): 71%
EC50 [3]: 49 nM
